{"data": "Measurements from different studies", "target": "Serine/threonine-protein kinase Nek3 (NEK3, Homo sapiens, UniProt P51956)", "One construct used (P51956 1-506)": "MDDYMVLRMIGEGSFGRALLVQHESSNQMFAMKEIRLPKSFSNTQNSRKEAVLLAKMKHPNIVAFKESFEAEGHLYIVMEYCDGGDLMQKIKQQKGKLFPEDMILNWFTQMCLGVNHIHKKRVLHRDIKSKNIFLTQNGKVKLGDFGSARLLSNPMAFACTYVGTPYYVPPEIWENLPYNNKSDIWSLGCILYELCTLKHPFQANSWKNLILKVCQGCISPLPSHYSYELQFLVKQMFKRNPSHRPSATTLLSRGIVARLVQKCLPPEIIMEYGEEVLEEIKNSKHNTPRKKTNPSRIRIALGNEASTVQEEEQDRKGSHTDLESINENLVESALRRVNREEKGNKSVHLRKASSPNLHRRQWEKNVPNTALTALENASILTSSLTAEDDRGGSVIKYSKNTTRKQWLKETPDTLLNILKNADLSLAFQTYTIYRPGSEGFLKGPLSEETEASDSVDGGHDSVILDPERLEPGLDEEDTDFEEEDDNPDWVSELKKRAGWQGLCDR", "note": "Each line is one published result; the experiments were not run side by side."}
{"SMILES": "CN(C)c1nccc(-c2cnc3ncccn23)n1", "assay": "binding", "setting": "1 µM", "remaining binding [%]": 100}
{"SMILES": "CNC(=O)[C@@H]1CC[C@@H](n2c(-c3ccc4cnccc4c3)nc3ccc(C(=O)NCc4cccc(C(N)=O)c4)cc32)C1", "assay": "binding, competition with immobilised ligand", "setting": "1 µM", "remaining binding [%]": 61}
{"SMILES": "O=C(NCCCN1CCOCC1)c1ccc(Nc2nccc(-c3cc4ccccc4s3)n2)cc1", "assay": "binding, competition with immobilised ligand", "setting": "1 µM", "remaining binding [%]": 2.7}
{"SMILES": "CC(C)CC(=O)N1CCc2nc(-c3ccc(Br)cc3)nc(N(C)Cc3ccccc3)c2C1", "assay": "cell-free assay, competition with immobilised ligand", "setting": "0.1 µM", "remaining binding [%]": 100}
{"SMILES": "O=C(c1ccc(Nc2nccc(-c3cc4ccccc4s3)n2)cc1)N1CCC(N2CCCC2)CC1", "assay": "binding, competition with immobilised ligand", "setting": "1 µM", "remaining binding [%]": 5.4}
{"SMILES": "COc1cnc(Nc2cccc(S(N)(=O)=O)c2)nc1N1CCN(c2ccccc2)CC1", "assay": "binding, competition with immobilised ligand", "setting": "1 µM", "remaining binding [%]": 74}
{"SMILES": "O=C(NCC1CCOCC1)c1n[nH]cc1NC(=O)c1c(F)cccc1F", "assay": "binding, competition with immobilised ligand", "setting": "1 µM", "remaining binding [%]": 66}
{"SMILES": "O=C(NCc1ncc(C(F)(F)F)cc1Cl)c1ccc2c(c1)C1(CCS(=O)(=O)CC1)[C@H](C1CC1)N2S(=O)(=O)c1ccc(F)cc1", "assay": "cell-free assay, competition with immobilised ligand", "setting": "1 µM", "remaining binding [%]": 100}
{"SMILES": "CCN1CCN(Cc2ccc(C(=O)Nc3ccc(C)c(Oc4ccc5c(c4)CC(=O)N5)c3)cc2C(F)(F)F)CC1", "assay": "binding, competition with immobilised ligand", "setting": "1 µM", "remaining binding [%]": 100}
{"SMILES": "O=C(Nc1cnc(Oc2ccc(F)cc2)nc1)N1CCc2ncccc2[C@@H]1c1ccc(F)cc1", "assay": "cell-free assay, competition with immobilised ligand", "setting": "1 µM", "remaining binding [%]": 67}
{"SMILES": "CN(C)c1ncc(F)c(-c2cnn3ncccc23)n1", "assay": "binding", "setting": "1 µM", "remaining binding [%]": 70}
{"SMILES": "CN(C(=O)c1ccccc1)c1cc(N(C)c2ccc3c(c2)CCc2ccc(C(=O)NCCN4CCOCC4)cc2C3=O)ccc1F", "assay": "cell-free assay, competition with immobilised ligand", "setting": "1 µM", "remaining binding [%]": 99}
{"SMILES": "Nc1ncc2c(n1)-c1c([nH]c3ccc(C#CC4CC4)cc13)CCCC2", "assay": "binding, competition with immobilised ligand", "setting": "1 µM", "remaining binding [%]": 78}
{"SMILES": "C[C@H]1CCN(c2nccc(-c3cnn4ncccc34)n2)C1", "assay": "binding", "setting": "1 µM", "remaining binding [%]": 70}
{"SMILES": "O=C(O)[C@@H]1[C@@H](Cn2nnc3ccccc3c2=O)CC[C@H]1C(=O)c1ccc(OCCC2CCOCC2)cc1", "assay": "cell-free assay, competition with immobilised ligand", "setting": "1 µM", "remaining binding [%]": 83}
{"SMILES": "N[C@H]1CCN(c2nccc(-c3cnn4ncccc34)n2)C1", "assay": "binding", "setting": "1 µM", "remaining binding [%]": 100}
{"SMILES": "CCOCCn1cc(C(=O)Nc2ccc(-n3nc(-c4cccnc4)cc3C(F)(F)F)cn2)ccc1=O", "assay": "cell-free assay, competition with immobilised ligand", "setting": "1 µM", "remaining binding [%]": 100}
{"SMILES": "CN(c1nccc(-c2cnn3ncccc23)n1)C1CC1", "assay": "binding", "setting": "1 µM", "remaining binding [%]": 87}
{"SMILES": "O=C(c1ccc(Nc2ncc(Cl)c(-c3ccc(Cl)s3)n2)cc1)N1CCC(N2CCCC2)CC1", "assay": "binding, competition with immobilised ligand", "setting": "1 µM", "remaining binding [%]": 0.45}
{"SMILES": "F[C@@H]1CCN(c2nccc(-c3cnn4ncccc34)n2)C1", "assay": "binding", "setting": "1 µM", "remaining binding [%]": 90}
{"SMILES": "FC(F)(F)Oc1cccc(-c2cnc3ccc(-c4ccncc4)nn23)c1", "assay": "cell-free assay, competition with immobilised ligand", "setting": "5 µM", "remaining binding [%]": 73}
